Measurements taken from article PMC3290340 (Pigment cell & melanoma research, 2012).

How the values were obtained:
recombinant SPHK1 = recombinant SPHK1 (Homo sapiens, UniProt Q9NYA1); assay: In vitro SphK activity assay with recombinant SPHK1; type: biochemical; details: recombinant protein, Fig. 2B
[1] = system: UACC 903 xenografted melanoma tumors; assay: Xenografted UACC 903 melanoma tumor growth; type: in vivo, nude mice; details: UACC 903 xenograft, 100 mg/kg i.p. Mon/Wed/Fri, day 22
Summary of the method: (§1)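 Female nude mice, 4-6 weeks old, injected s.c. above both rib cages with 5×10^6 UACC 903 or 2.5×10^6 1205 Lu cells in 0.2 ml DMEM/10% FBS. On day 6, randomized (n=5, 10 tumors per group). Dosed i.p. at 100 mg/kg in 50 μl DMSO (or DMSO alone) Mon/Wed/Fri for 3 weeks. Tumor dimensions by calipers; body weight monitored.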

recombinant SPHK2 = molecular target: T1, recombinant SPHK2 (Homo sapiens, UniProt Q9NRA0); assay: In vitro SphK activity assay with recombinant SPHK2; type: biochemical; details: Fig. 2B
T1 sequence (Q9NRA0 1-654): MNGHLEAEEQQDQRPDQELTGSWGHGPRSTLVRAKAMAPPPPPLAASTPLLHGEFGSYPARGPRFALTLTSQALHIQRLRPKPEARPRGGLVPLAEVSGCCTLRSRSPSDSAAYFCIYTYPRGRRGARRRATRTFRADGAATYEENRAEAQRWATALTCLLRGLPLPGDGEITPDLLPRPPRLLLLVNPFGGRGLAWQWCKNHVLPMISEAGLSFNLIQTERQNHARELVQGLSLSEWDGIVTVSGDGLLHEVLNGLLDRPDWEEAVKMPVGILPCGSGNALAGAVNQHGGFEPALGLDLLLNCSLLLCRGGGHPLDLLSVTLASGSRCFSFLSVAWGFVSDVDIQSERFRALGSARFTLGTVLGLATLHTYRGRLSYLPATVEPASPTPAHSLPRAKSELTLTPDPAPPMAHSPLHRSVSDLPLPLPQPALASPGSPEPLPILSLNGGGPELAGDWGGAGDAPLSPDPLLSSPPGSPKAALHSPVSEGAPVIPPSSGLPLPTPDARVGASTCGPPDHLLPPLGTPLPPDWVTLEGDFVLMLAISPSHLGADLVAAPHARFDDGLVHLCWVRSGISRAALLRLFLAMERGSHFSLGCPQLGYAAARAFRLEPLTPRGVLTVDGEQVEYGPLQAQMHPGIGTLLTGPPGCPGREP

UACC 903 cells [2] = assay: Cellular S-1-P and ceramide content by LC-MS-MS, UACC 903; type: cell-based, human; details: UACC 903, 2.5 and 5.0 μM, 48 hours
Summary of the method: (§2)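 UACC 903 or 1205 Lu cells (2.0×10^6, triplicate dishes) in DMEM/10% FBS; after 24 h, PBS-washed and treated 48 h with 2.5 or 5.0 μM test compound or DMSO. Floating cells pelleted at 500 x g, 5 min, 4 °C, PBS-washed and pooled with scraped adherent cells. Extracts assayed by LC-MS-MS for sphingosine, S-1-P and ceramides.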

[3] = Body weight during i.p. treatment; type: in vivo, nude mice; details: 100 mg/kg
1205 Lu melanoma cells = assay: MTS cell viability, 1205 Lu; type: cell-based, human; details: value of the text (Fig. 3A, 72 hours)
Summary of the method: (§3)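 5×10^3 cells/well in DMEM/10% FBS, pre-grown 36 h (melanoma lines) or 72 h (FF2441 fibroblasts, FOM melanocytes). Then exposed to test compound (0.5–100 μM) or DMSO for 24, 48 or 72 h. Viability by MTS relative to vehicle-treated cells; IC50 fitted per line. Melanoma values also averaged across the six melanoma lines.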

UACC 903 cells [4] = assay: Cell cycle analysis; type: cell-based, human; details: 72 h
Summary of the method: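 1.5×10^6 UACC 903 cells grown in 100-mm dishes, then treated 72 h with 1, 2.5 or 5.0 μM test compound or DMSO. Floating plus adherent cells collected by trypsinization and stained 30 min at 4 °C (propidium iodide 100 μg/ml, RNase A 20 μg/ml, Triton X-100 3 μg/mL in 0.1% sodium citrate). Phase distribution by FACScan.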

UACC 903 cells [5] = assay: Caspase-3/7 activity; type: cell-based, human; details: UACC 903, 72 hours, tested 1, 2.5, 5.0 μM
Summary of the method: (§4)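 UACC 903, A375M or 1205 Lu cells (5×10^3/well, 96-well) exposed 72 h to test compound or DMSO. Caspase-3/7 substrate Z-DEVD-R110 (Apo-ONE kit) added 4 h before the end of treatment. Read-out is fold increase in caspase-3/7 activity over DMSO-treated cells. At least 3 independent experiments, SEM.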

melanoma cells = assay: MTS cell viability, average/range over the melanoma cell lines; type: cell-based, human
Summary of the method: as §3

UACC 903 melanoma cells = assay: MTS cell viability, UACC 903; type: cell-based, human
Summary of the method: as §3

[6] = system: 1205 Lu xenografted melanoma tumors; assay: Xenografted 1205 Lu melanoma tumor growth; type: in vivo, nude mice; details: 1205 Lu xenograft, 100 mg/kg i.p. Mon/Wed/Fri, day 21
Summary of the method: as §1

1205 Lu cells [7] = assay: Cellular S-1-P and ceramide content by LC-MS-MS, 1205 Lu; type: cell-based, human; details: 48 hours
Summary of the method: as §2

A375M melanoma cells = assay: MTS cell viability, A375M; type: cell-based, human; details: value of the text (Fig. 3A, 72 hours)
Summary of the method: as §3

1205 Lu cells [8] = assay: Caspase-3/7 activity; type: cell-based, human; details: 72 hours, tested 1, 2.5, 5.0 μM
Summary of the method: as §4

[9] = system: CYCLIN D1 in UACC 903 cells; assay: Western blot of CYCLIN D1; type: cell-based, human; details: 72 h; for Decrease in CYCLIN D1 expression: compared to DMSO
Summary of the method: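 UACC 903 cells treated 72 h with test compound or DMSO and lysed in HEPES pH 7.5 buffer with protease/phosphatase inhibitors. Lysates cleared at 10,000 x g, 10 min, 4 °C; 30 μg protein per lane. Blotted to PVDF and detected by ECL. Band intensity densitometry given as percent change versus DMSO-treated cells.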

A375M cells = assay: Caspase-3/7 activity; type: cell-based, human; details: 72 hours, tested 1, 2.5, 5.0 μM
Summary of the method: as §4

[10] = UACC 903, 2.5 μM, compared to DMSO

Chain of recombinant SPHK1 (Q9NYA1 whole entry): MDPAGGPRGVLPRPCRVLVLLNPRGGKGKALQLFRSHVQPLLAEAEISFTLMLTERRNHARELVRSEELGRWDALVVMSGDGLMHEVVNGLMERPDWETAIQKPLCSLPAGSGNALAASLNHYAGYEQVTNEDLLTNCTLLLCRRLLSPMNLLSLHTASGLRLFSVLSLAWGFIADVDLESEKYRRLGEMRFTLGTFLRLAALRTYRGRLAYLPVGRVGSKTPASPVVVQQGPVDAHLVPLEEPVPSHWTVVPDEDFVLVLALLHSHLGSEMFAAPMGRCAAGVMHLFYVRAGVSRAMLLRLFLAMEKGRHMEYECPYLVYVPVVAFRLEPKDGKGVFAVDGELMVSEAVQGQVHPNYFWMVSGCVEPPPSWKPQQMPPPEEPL

Oc1ccc(Nc2nc(-c3ccc(Cl)cc3)cs2)cc1 [SKI-II, 2-(p-hydroxyanilino)-4-(p-chlorophenyl) thiazole]
Inhibition of SPHK1 activity (recombinant SPHK1): effective at inhibiting | Difference in tumor volume between vehicle control and treatment group [1]: no effect on tumor growth | Inhibition of SPHK2 activity (recombinant SPHK2; recombinant protein): effective at inhibiting | Selectivity SPHK1 versus SPHK2 (recombinant SPHK2; recombinant proteins): slightly enhanced selectivity to SPHK2 | Effect on cellular S-1-P (UACC 903 cells [2]): did not effect | Effect on cellular ceramide levels (UACC 903 cells [2]): did not effect | Body weight change [3]: No weight changes

O=C(N/N=C/c1c(O)ccc2ccccc12)c1cc(-c2ccc3ccccc3c2)n[nH]1 [SKI-I]
IC50 (1205 Lu melanoma cells): 4.89 ± 0.63 µM | Fold decrease of the G0/G1 cell population (UACC 903 cells [4]; [10]): 2.4 fold | Fold increase of the G2/M population (UACC 903 cells [4]; [10]): 2.5 fold | G2/M cell population (UACC 903 cells [4]; UACC 903, 5 μM): below detectable levels | Concentration of maximal caspase-3/7 activity (UACC 903 cells [5]): 5 µM | Fold more effective than SKI-II (average IC50 values) (melanoma cells; SKI-I compared to SKI-II): ~ 10 fold | IC50 (melanoma cells; read-out: Average IC50 for melanoma cells, 24 h treatment): 20.6 µM | Reduction of cell viability (UACC 903 melanoma cells; UACC 903, 5 μM, 72 hours): 50% | IC50 (UACC 903 melanoma cells; UACC 903, value of the text (Fig. 3A, 72 hours)): 5.72 ± 0.35 µM | Difference in tumor volume between vehicle control and treatment group [6]: ~ 26% | Effect on cellular S-1-P (1205 Lu cells [7]): no significant change | Effect on cellular ceramide levels (1205 Lu cells [7]): increased | IC50 (A375M melanoma cells): 1.3 ± 0.27 µM | Concentration of maximal caspase-3/7 activity (1205 Lu cells [8]): 5 µM | Difference in tumor volume between vehicle control and treatment group [1]: ~ 40% | Effect on cellular ceramide levels (UACC 903 cells [2]): induced | Decrease in CYCLIN D1 expression ([9]; UACC 903, 1 μM): 86.1% | Decrease in CYCLIN D1 expression ([9]; UACC 903, 2.5 μM): 97.1% | CYCLIN D1 levels ([9]; UACC 903, 5 μM): almost undetectable | Body weight change [3]: No weight changes | Concentration of maximal caspase-3/7 activity (A375M cells): 2.5 µM
